Key:
[1] = Stability in pH 2.0 simulated gastric fluid assessed as compound degradation to beta-lactam ring open products at 1 uM after 60 mins by LC-MS/MS method; type: ADME; conditions: read-out: Drug degradation
Method in brief: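 Incubation was in simulated gastric fluid (SGF, pH 2.0) for 60 min, with loss to the β-lactam ring-opened product measured by LC-MS/MS.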

[2] = Stability in human plasma assessed as compound remaining at 50 uM at 37 degC after 60 mins by LC-MS/MS method; type: ADME, cell-free; conditions: read-out: Stability
Method in brief: (§1)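 Prodrugs were incubated in rat or human plasma for 60 min. Disappearance of prodrug and concomitant appearance of ertapenem were followed by LC-MS/MS, and in selected cases monoesters from partial hydrolysis were also monitored. Ertapenem itself was incubated the same way as a control.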

[3] = Stability in pH 7.4 phosphate buffer assessed as compound remaining at 50 uM after 3 hrs by LC-MS/MS method; type: physicochemical; conditions: read-out: Stability
[4] = Stability in rat plasma assessed as compound remaining at 50 uM at 37 degC after 60 mins by LC-MS/MS method; type: ADME, cell-free; conditions: read-out: Stability; method in brief: as §1
[5] = Stability in pH 6.5 simulated gastrointestinal fluid assessed as compound remaining at 50 uM after 3 hrs by LC-MS/MS method; type: ADME; conditions: read-out: Stability
Method in brief: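 Compounds at 50 μM were incubated in fasted-state simulated intestinal fluid (FaSSIF, pH 6.5) for over 3 h. Percent remaining was determined by LC-MS/MS.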

Compound | degraded at 1 h, 1 µM [1] | remaining at 1 h, 50 µM [2] | remaining at 3 h, 50 µM [3] | remaining at 1 h, 50 µM [4] | remaining at 3 h, 50 µM [5]
C[C@@H](O)[C@H]1C(=O)N2C(C(=O)OCC(F)(F)F)=C(S[C@@H]3CN[C@H](C(=O)Nc4cccc(C(=O)O)c4)C3)[C@H](C)[C@H]12 | > 25% | 80% | > 95% | 7% | > 95%
Cc1oc(=O)oc1COC(=O)N1C[C@@H]2C[C@H]1C(=O)Nc1cccc(c1)C(=O)OC/C=C/COC(=O)C1=C(S2)[C@H](C)[C@@H]2[C@@H]([C@@H](C)O)C(=O)N12 | > 25% | 17% | > 95% | 0% | > 95%
Cc1oc(=O)oc1COC(=O)c1cccc(NC(=O)[C@@H]2C[C@H](SC3=C(C(=O)O)N4C(=O)[C@H]([C@@H](C)O)[C@H]4[C@H]3C)CN2)c1 | > 25% | 12% | > 95% | 0% | > 95%
COC(=O)OCOC(=O)C1=C(S[C@@H]2CN[C@H](C(=O)Nc3cccc(C(=O)OCOC(=O)OC)c3)C2)[C@H](C)[C@@H]2[C@@H]([C@@H](C)O)C(=O)N12 | > 25% | 0% | > 95% | 0% | > 95%
CCOC(=O)OCOC(=O)C1=C(S[C@@H]2CN[C@H](C(=O)Nc3cccc(C(=O)OCOC(=O)OCC)c3)C2)[C@H](C)[C@@H]2[C@@H]([C@@H](C)O)C(=O)N12 | > 25% | 1% | > 95% | 0% | > 95%
C[C@@H](O)[C@H]1C(=O)N2C(C(=O)OCOC(=O)OC(C)(C)C)=C(S[C@@H]3CN[C@H](C(=O)Nc4cccc(C(=O)OCOC(=O)OC(C)(C)C)c4)C3)[C@H](C)[C@H]12 | > 25% | 67% | > 95% | 8% | > 95%
C[C@@H](O)[C@H]1C(=O)N2C(C(=O)O)=C(S[C@@H]3CN[C@H](C(=O)Nc4cccc(C(=O)OCC(F)(F)F)c4)C3)[C@H](C)[C@H]12 | > 25% | – | > 95% | – | > 95%
C[C@@H](O)[C@H]1C(=O)N2C(C(=O)OCOC(=O)OC3CCCCC3)=C(S[C@@H]3CN[C@H](C(=O)Nc4cccc(C(=O)O)c4)C3)[C@H](C)[C@H]12 | > 25% | 46% | > 95% | 0% | > 95%
CCOC(=O)C1=C(S[C@H]2C[C@@H](C(=O)Nc3cccc(C(=O)OCC)c3)N(Cc3oc(=O)oc3C)C2)[C@H](C)[C@@H]2[C@@H]([C@@H](C)O)C(=O)N12 | > 25% | 19% | > 95% | 0% | > 95%
C[C@@H](O)[C@H]1C(=O)N2C(C(=O)OCOC(=O)OC(C)(C)C)=C(S[C@@H]3CN[C@H](C(=O)Nc4cccc(C(=O)O)c4)C3)[C@H](C)[C@H]12 | > 25% | 40% | > 95% | 0% | > 95%
CCCCCCCCCCCCCCCCOC(=O)C1=C(S[C@@H]2CN[C@H](C(=O)Nc3cccc(C(=O)OCCCCCCCCCCCCCCCC)c3)C2)[C@H](C)[C@@H]2[C@@H]([C@@H](C)O)C(=O)N12 | > 25% | 89% | > 95% | 89% | > 95%
CC(C)OC(=O)C1=C(S[C@@H]2CN[C@H](C(=O)Nc3cccc(C(=O)O)c3)C2)[C@H](C)[C@@H]2[C@@H]([C@@H](C)O)C(=O)N12 | > 25% | – | > 95% | – | > 95%
CC(OC(=O)C1=C(S[C@@H]2CN[C@H](C(=O)Nc3cccc(C(=O)OC(C)OC(=O)C(C)(C)C)c3)C2)[C@H](C)[C@@H]2[C@@H]([C@@H](C)O)C(=O)N12)OC(=O)C(C)(C)C (stereo not given in full) | > 25% | 46% | > 95% | 2% | > 95%
CC(=O)OCOC(=O)C1=C(S[C@@H]2CN[C@H](C(=O)Nc3cccc(C(=O)OCOC(C)=O)c3)C2)[C@H](C)[C@@H]2[C@@H]([C@@H](C)O)C(=O)N12 | > 25% | 0% | > 95% | 0% | > 95%
C[C@@H](O)[C@H]1C(=O)N2C3=C(S[C@@H]4CN[C@@H](C4)C(=O)Nc4cccc(c4)C(=O)OCCCCOC3=O)[C@H](C)[C@H]12 | > 25% | 4% | > 95% | 0% | > 95%
CCOC(=O)OCOC(=O)C1=C(S[C@@H]2CN[C@H](C(=O)Nc3cccc(C(=O)O)c3)C2)[C@H](C)[C@@H]2[C@@H]([C@@H](C)O)C(=O)N12 | > 25% | 10% | > 95% | 0% | > 95%
C[C@@H](O)[C@H]1C(=O)N2C(C(=O)OCOC(=O)C3CCCCC3)=C(S[C@@H]3CN[C@H](C(=O)Nc4cccc(C(=O)OCOC(=O)C5CCCCC5)c4)C3)[C@H](C)[C@H]12 | > 25% | 60% | > 95% | 10% | > 95%
COC(=O)OCOC(=O)C1=C(S[C@@H]2CN[C@H](C(=O)Nc3cccc(C(=O)O)c3)C2)[C@H](C)[C@@H]2[C@@H]([C@@H](C)O)C(=O)N12 | > 25% | 33% | > 95% | 0% | > 95%
CC(C)C(=O)OCOC(=O)c1cccc(NC(=O)[C@@H]2C[C@H](SC3=C(C(=O)O)N4C(=O)[C@H]([C@@H](C)O)[C@H]4[C@H]3C)CN2)c1 | > 25% | 26% | > 95% | 0% | > 95%
C[C@@H](O)[C@H]1C(=O)N2C3=C(S[C@@H]4CN[C@@H](C4)C(=O)Nc4cccc(c4)C(=O)OC/C=C\COC3=O)[C@H](C)[C@H]12 | > 25% | 21% | > 95% | 0% | > 95%
C[C@@H](O)[C@H]1C(=O)N2C3=C(S[C@@H]4CN[C@@H](C4)C(=O)Nc4cccc(c4)C(=O)OCOCOC3=O)[C@H](C)[C@H]12 | > 25% | 60% | > 95% | 0% | > 95%
Cc1oc(=O)oc1COC(=O)N1C[C@@H]2C[C@H]1C(=O)Nc1cccc(c1)C(=O)OCc1oc(=O)oc1COC(=O)C1=C(S2)[C@H](C)[C@@H]2[C@@H]([C@@H](C)O)C(=O)N12 | > 25% | 0% | > 95% | 0% | > 95%
CC(C)OC(=O)OCOC(=O)C1=C(S[C@@H]2CN[C@H](C(=O)Nc3cccc(C(=O)O)c3)C2)[C@H](C)[C@@H]2[C@@H]([C@@H](C)O)C(=O)N12 | > 25% | 62% | > 95% | 0% | > 95%
C[C@@H](O)[C@H]1C(=O)N2C(C(=O)OCOC(=O)C(C)(C)C)=C(S[C@@H]3CN[C@H](C(=O)Nc4cccc(C(=O)O)c4)C3)[C@H](C)[C@H]12 | > 25% | 45% | > 95% | 0% | > 95%
C[C@@H](O)[C@H]1C(=O)N2C(C(=O)OCOC(=O)C3CCCCC3)=C(S[C@@H]3CN[C@H](C(=O)Nc4cccc(C(=O)O)c4)C3)[C@H](C)[C@H]12 | > 25% | 20% | > 95% | 0% | > 95%
C[C@@H](O)[C@H]1C(=O)N2C(C(=O)OCOC(=O)OC3CCCCC3)=C(S[C@@H]3CN[C@H](C(=O)Nc4cccc(C(=O)OCOC(=O)OC5CCCCC5)c4)C3)[C@H](C)[C@H]12 | > 25% | 96% | > 95% | 10% | > 95%
CCOC(=O)C1=C(S[C@@H]2CN[C@H](C(=O)Nc3cccc(C(=O)O)c3)C2)[C@H](C)[C@@H]2[C@@H]([C@@H](C)O)C(=O)N12 | > 25% | – | > 95% | – | > 95%
CC(C)OC(=O)c1cccc(NC(=O)[C@@H]2C[C@H](SC3=C(C(=O)O)N4C(=O)[C@H]([C@@H](C)O)[C@H]4[C@H]3C)CN2)c1 | > 25% | – | > 95% | – | > 95%
CCOC(=O)c1cccc(NC(=O)[C@@H]2C[C@H](SC3=C(C(=O)O)N4C(=O)[C@H]([C@@H](C)O)[C@H]4[C@H]3C)CN2)c1 | > 25% | – | > 95% | – | > 95%

Source: ChEMBL document CHEMBL3351346, “Design, synthesis, structure-function relationship, bioconversion, and pharmacokinetic evaluation of ertapenem prodrugs” (J Med Chem, 2014)
